Reference: ChEMBL document CHEMBL4004831, “Naphthalene diimide-polyamine hybrids as antiproliferative agents: Focus on the architecture of the polyamine chains” (Eur J Med Chem, 2017)
Each block holds one compound with its values, some of them ahead of it.

Key:
Hs-578T = assay: Growth inhibition of human Hs 578T cells incubated for 48 hrs by sulforhodamine B assay; type: functional
SK-MEL-5 = assay: Growth inhibition of human SK-MEL-5 cells incubated for 48 hrs by sulforhodamine B assay; type: functional; details: SK-MEL-5, 48 h
MDA-MB-231 = assay: Growth inhibition of human MDA-MB-231 cells incubated for 48 hrs by sulforhodamine B assay; type: functional; details: MDA-MB-231, 48 h
SR = assay: Growth inhibition of human SR cells incubated for 48 hrs by sulforhodamine B assay; type: functional
CCRF-CEM = assay: Growth inhibition of human CCRF-CEM cells incubated for 48 hrs by sulforhodamine B assay; type: functional
UACC-62 = assay: Growth inhibition of human UACC62 cells incubated for 48 hrs by sulforhodamine B assay; type: functional; details: UACC-62, 48 h
IGROV-1 = assay: Growth inhibition of human IGROV1 cells incubated for 48 hrs by sulforhodamine B assay; type: functional; details: IGROV-1, 48 h
U-251 = assay: Growth inhibition of human U251 cells incubated for 48 hrs by sulforhodamine B assay; type: functional; details: U-251, 48 h
CAKI-1 = assay: Growth inhibition of human Caki1 cells incubated for 48 hrs by sulforhodamine B assay; type: functional; details: CAKI-1, 48 h
TK-10 = assay: Growth inhibition of human TK10 cells incubated for 48 hrs by sulforhodamine B assay; type: functional; details: TK-10, 48 h
Homo sapiens = organism: Homo sapiens; assay: Stabilization of 5'Dabcyl/3'FAM labeled human telomeric sequence G-quadruplex DNA assessed as increase in melting temperature at 2.5 uM pretreated for 5 mins at 30 degreeC followed by 5 mins incubation at 95 degreeC by fluorescence assay
Summary of the method: (§1)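 FRET melting in LiP buffer (10 mM LiOH, 50 mM KCl, pH 7.0 with H3PO4), ex 488 nm, em 520 nm. Samples were held 5 min at 30 °C, heated at 1 °C/min to 95 °C, held 5 min, then re-annealed. Tm came from first derivatives; ΔTm = shift with ligand at 2.5; at least three runs.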

NCI-H226 = assay: Growth inhibition of human NCI-H226 cells incubated for 48 hrs by sulforhodamine B assay; type: functional; details: NCI-H226, 48 h
HCT-116 = assay: Growth inhibition of human HCT116 cells incubated for 48 hrs by sulforhodamine B assay; type: functional; details: HCT-116, 48 h
786-0 = assay: Growth inhibition of human 786-0 cells incubated for 48 hrs by sulforhodamine B assay; type: functional; details: 786-0, 48 h
HL-60 = assay: Growth inhibition of human HL60 cells incubated for 48 hrs by sulforhodamine B assay; type: functional; details: HL-60, 48 h
BT-549 = assay: Growth inhibition of human BT549 cells incubated for 48 hrs by sulforhodamine B assay; type: functional; details: BT-549, 48 h
HCC 2998 = assay: Growth inhibition of human HCC2998 cells incubated for 48 hrs by sulforhodamine B assay; type: functional; details: HCC 2998, 48 h
NCI/ADR-RES = assay: Growth inhibition of human NCI-ADR-RES cells incubated for 48 hrs by sulforhodamine B assay; type: functional
ACHN = assay: Growth inhibition of human ACHN cells incubated for 48 hrs by sulforhodamine B assay; type: functional
MOLT-4 = assay: Growth inhibition of human MOLT4 cells incubated for 48 hrs by sulforhodamine B assay; type: functional; details: MOLT-4, 48 h
NCI-H322M = assay: Growth inhibition of human NCI-H322M cells incubated for 48 hrs by sulforhodamine B assay; type: functional
SNB-75 = assay: Growth inhibition of human SNB75 cells incubated for 48 hrs by sulforhodamine B assay; type: functional; details: SNB-75, 48 h
SF-539 = assay: Growth inhibition of human SF539 cells incubated for 48 hrs by sulforhodamine B assay; type: functional; details: SF-539, 48 h
UO-31 = assay: Growth inhibition of human UO31 cells incubated for 48 hrs by sulforhodamine B assay; type: functional; details: UO-31, 48 h
SN12C = assay: Growth inhibition of human SN12C cells incubated for 48 hrs by sulforhodamine B assay; type: functional
NCI-H460 = assay: Growth inhibition of human NCI-H460 cells incubated for 48 hrs by sulforhodamine B assay; type: functional; details: NCI-H460, 48 h
EKVX = assay: Growth inhibition of human EKVX cells incubated for 48 hrs by sulforhodamine B assay; type: functional
UACC-257 = assay: Growth inhibition of human UACC257 cells incubated for 48 hrs by sulforhodamine B assay; type: functional; details: UACC-257, 48 h
SF-295 = assay: Growth inhibition of human SF295 cells incubated for 48 hrs by sulforhodamine B assay; type: functional; details: SF-295, 48 h
COLO 205 = assay: Growth inhibition of human COLO205 cells incubated for 48 hrs by sulforhodamine B assay; type: functional; details: COLO 205, 48 h
RPMI-8226 = assay: Growth inhibition of human RPMI8226 cells incubated for 48 hrs by sulforhodamine B assay; type: functional; details: RPMI-8226, 48 h
SW-620 = assay: Growth inhibition of human SW620 cells incubated for 48 hrs by sulforhodamine B assay; type: functional; details: SW-620, 48 h
NCI-H522 = assay: Growth inhibition of human NCI-H522 cells incubated for 48 hrs by sulforhodamine B assay; type: functional; details: NCI-H522, 48 h
OVCAR-4 = assay: Growth inhibition of human OVCAR4 cells incubated for 48 hrs by sulforhodamine B assay; type: functional; details: OVCAR-4, 48 h
A549 = assay: Growth inhibition of human A549/ATCC cells incubated for 48 hrs by sulforhodamine B assay; type: functional; details: A549, 48 h
K562 = assay: Growth inhibition of human K562 cells incubated for 48 hrs by sulforhodamine B assay; type: functional; details: K562, 48 h
HCT-15 = assay: Growth inhibition of human HCT15 cells incubated for 48 hrs by sulforhodamine B assay; type: functional; details: HCT-15, 48 h
SNB-19 = assay: Growth inhibition of human SNB19 cells incubated for 48 hrs by sulforhodamine B assay; type: functional; details: SNB-19, 48 h
OVCAR-3 = assay: Growth inhibition of human OVCAR3 cells incubated for 48 hrs by sulforhodamine B assay; type: functional; details: OVCAR-3, 48 h
A498 = assay: Growth inhibition of human A498 cells incubated for 48 hrs by sulforhodamine B assay; type: functional; details: A498, 48 h
HOP-62 = assay: Growth inhibition of human HOP62 cells incubated for 48 hrs by sulforhodamine B assay; type: functional; details: HOP-62, 48 h
[1] = Stabilization of 5'Dabcyl/3'FAM labeled duplex DNA (unknown origin) assessed as increase in melting temperature at 2.5 uM pretreated for 5 mins at 30 degreeC followed by 5 mins incubation at 95 degreeC by fluorescence assay; summary of the method: as §1
KM12 = assay: Growth inhibition of human KM12 cells incubated for 48 hrs by sulforhodamine B assay; type: functional; details: KM12, 48 h
M14 = assay: Growth inhibition of human M14 cells incubated for 48 hrs by sulforhodamine B assay; type: functional; details: M14, 48 h
LOX IMVI = assay: Growth inhibition of human LOXIMVI cells incubated for 48 hrs by sulforhodamine B assay; type: functional

GI50 (SK-MEL-5): 484 nM | GI50 (MDA-MB-231): 1420 nM | GI50 (CCRF-CEM): 193 nM | GI50 (U-251): 108 nM | ΔTm (Homo sapiens): 13.3 °C | GI50 (NCI-H226): 746 nM | GI50 (HCT-116): 135 nM | GI50 (786-0): 715 nM | GI50 (HL-60): 812 nM | GI50 (BT-549): 1440 nM | GI50 (HCC 2998): 352 nM | GI50 (ACHN): 529 nM | GI50 (MOLT-4): 194 nM | GI50 (NCI-H322M): 1070 nM | GI50 (NCI-H460): 154 nM | GI50 (COLO 205): 457 nM | GI50 (RPMI-8226): 612 nM | GI50 (SW-620): 109 nM | GI50 (NCI-H522): 572 nM | GI50 (OVCAR-4): 873 nM | GI50 (A549): 148 nM | GI50 (K562): 264 nM | GI50 (HCT-15): 887 nM | GI50 (OVCAR-3): 332 nM | ΔTm [1]: 7 °C
Structure (SMILES): COc1ccccc1CNCCCN1C(=O)c2ccc3c4c(ccc(c24)C1=O)C(=O)N(CCCNCCCN)C3=O
GI50 (Hs-578T): 1220 nM | GI50 (SR): 28 nM | GI50 (UACC-62): 655 nM | GI50 (IGROV-1): 275 nM | GI50 (CAKI-1): 828 nM | GI50 (TK-10): 1610 nM | GI50 (NCI/ADR-RES): 1160 nM | GI50 (SNB-75): 1300 nM | GI50 (SF-539): 968 nM | GI50 (UO-31): 745 nM | GI50 (SN12C): 538 nM | GI50 (EKVX): 1020 nM | GI50 (UACC-257): 625 nM | GI50 (SF-295): 456 nM | GI50 (SNB-19): 702 nM | GI50 (A498): 398 nM | GI50 (HOP-62): 466 nM | GI50 (KM12): 705 nM | GI50 (M14): 992 nM | GI50 (LOX IMVI): 302 nM

GI50 (SK-MEL-5): 156 nM | GI50 (MDA-MB-231): 435 nM | GI50 (CCRF-CEM): 425 nM | GI50 (U-251): 328 nM | ΔTm (Homo sapiens): 21.4 °C | GI50 (NCI-H226): 928 nM | GI50 (HCT-116): 315 nM | GI50 (786-0): 1170 nM | GI50 (HL-60): 438 nM | GI50 (BT-549): 1710 nM | GI50 (HCC 2998): 296 nM | GI50 (ACHN): 747 nM | GI50 (MOLT-4): 584 nM | GI50 (NCI-H322M): 1210 nM | GI50 (NCI-H460): 311 nM | GI50 (COLO 205): 168 nM | GI50 (RPMI-8226): 626 nM | GI50 (SW-620): 262 nM | GI50 (NCI-H522): 180 nM | GI50 (OVCAR-4): 160 nM | GI50 (A549): 581 nM | GI50 (K562): 301 nM | GI50 (HCT-15): 1740 nM | GI50 (OVCAR-3): 262 nM | ΔTm [1]: 6.7 °C
Structure (SMILES): COc1ccccc1CNCCCN1C(=O)c2ccc3c4c(ccc(c24)C1=O)C(=O)N(CCCNCCCCNCCCN)C3=O
GI50 (Hs-578T): 1360 nM | GI50 (SR): 325 nM | GI50 (UACC-62): 364 nM | GI50 (IGROV-1): 360 nM | GI50 (CAKI-1): 2610 nM | GI50 (TK-10): 422 nM | GI50 (NCI/ADR-RES): 2040 nM | GI50 (SNB-75): 752 nM | GI50 (SF-539): 426 nM | GI50 (UO-31): 2680 nM | GI50 (SN12C): 319 nM | GI50 (EKVX): 1400 nM | GI50 (UACC-257): 176 nM | GI50 (SF-295): 1080 nM | GI50 (SNB-19): 579 nM | GI50 (A498): 1340 nM | GI50 (HOP-62): 664 nM | GI50 (KM12): 340 nM | GI50 (M14): 645 nM | GI50 (LOX IMVI): 300 nM
